Reference: ChEMBL document CHEMBL2424622, “Development of amino-pyrimidine inhibitors of c-Jun N-terminal kinase (JNK): kinase profiling guided optimization of a 1,2,3-benzotriazole lead” (Bioorg Med Chem Lett, 2013)

Tests used:
[1] = target: Platelet-derived growth factor receptor beta (Homo sapiens, UniProt P09619); assay: Competitive binding affinity to PDGFRB (unknown origin) at 10 uM in presence of ATP relative to control
How it was run: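 In vitro ATP-site competition binding assay across a diverse panel of 128 kinases, with each compound tested at a single concentration. Kinase binding is expressed relative to control.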

[2] = target: T1, Tyrosine-protein kinase ITK/TSK (Homo sapiens) (UniProt Q08881); assay: Competitive binding affinity to ITK (unknown origin) at 10 uM in presence of ATP relative to control
T1 sequence (whole entry): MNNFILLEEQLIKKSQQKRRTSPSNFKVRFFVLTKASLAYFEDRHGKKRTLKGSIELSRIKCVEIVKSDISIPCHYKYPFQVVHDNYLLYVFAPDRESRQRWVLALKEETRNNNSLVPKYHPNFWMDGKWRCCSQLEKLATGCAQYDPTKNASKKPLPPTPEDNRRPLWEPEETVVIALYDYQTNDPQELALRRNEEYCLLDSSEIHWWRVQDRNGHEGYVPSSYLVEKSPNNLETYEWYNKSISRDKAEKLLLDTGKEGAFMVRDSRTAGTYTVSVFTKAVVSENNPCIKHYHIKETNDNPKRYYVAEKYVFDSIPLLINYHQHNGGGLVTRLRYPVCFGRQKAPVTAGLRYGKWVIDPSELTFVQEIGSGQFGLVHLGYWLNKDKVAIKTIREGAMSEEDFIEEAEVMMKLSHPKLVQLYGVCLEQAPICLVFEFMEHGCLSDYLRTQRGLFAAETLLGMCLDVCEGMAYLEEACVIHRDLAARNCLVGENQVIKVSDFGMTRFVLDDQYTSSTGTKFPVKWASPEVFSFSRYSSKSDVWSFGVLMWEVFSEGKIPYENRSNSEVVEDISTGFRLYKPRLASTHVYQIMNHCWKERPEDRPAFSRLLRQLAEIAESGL
How it was run: (§1)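 In vitro ATP-site competition binding assay, part of profiling against a diverse panel of 128 kinases. Each compound was tested at a single concentration of 10 µM. Kinome selectivity was summarized as S15 selectivity scores.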

[3] = target: Vascular endothelial growth factor receptor 2 (Homo sapiens) (UniProt P35968); assay: Competitive binding affinity to VEGFR2 (unknown origin) at 10 uM in presence of ATP relative to control
Sequence of Vascular endothelial growth factor receptor 2 (Homo sapiens) (P35968 whole entry): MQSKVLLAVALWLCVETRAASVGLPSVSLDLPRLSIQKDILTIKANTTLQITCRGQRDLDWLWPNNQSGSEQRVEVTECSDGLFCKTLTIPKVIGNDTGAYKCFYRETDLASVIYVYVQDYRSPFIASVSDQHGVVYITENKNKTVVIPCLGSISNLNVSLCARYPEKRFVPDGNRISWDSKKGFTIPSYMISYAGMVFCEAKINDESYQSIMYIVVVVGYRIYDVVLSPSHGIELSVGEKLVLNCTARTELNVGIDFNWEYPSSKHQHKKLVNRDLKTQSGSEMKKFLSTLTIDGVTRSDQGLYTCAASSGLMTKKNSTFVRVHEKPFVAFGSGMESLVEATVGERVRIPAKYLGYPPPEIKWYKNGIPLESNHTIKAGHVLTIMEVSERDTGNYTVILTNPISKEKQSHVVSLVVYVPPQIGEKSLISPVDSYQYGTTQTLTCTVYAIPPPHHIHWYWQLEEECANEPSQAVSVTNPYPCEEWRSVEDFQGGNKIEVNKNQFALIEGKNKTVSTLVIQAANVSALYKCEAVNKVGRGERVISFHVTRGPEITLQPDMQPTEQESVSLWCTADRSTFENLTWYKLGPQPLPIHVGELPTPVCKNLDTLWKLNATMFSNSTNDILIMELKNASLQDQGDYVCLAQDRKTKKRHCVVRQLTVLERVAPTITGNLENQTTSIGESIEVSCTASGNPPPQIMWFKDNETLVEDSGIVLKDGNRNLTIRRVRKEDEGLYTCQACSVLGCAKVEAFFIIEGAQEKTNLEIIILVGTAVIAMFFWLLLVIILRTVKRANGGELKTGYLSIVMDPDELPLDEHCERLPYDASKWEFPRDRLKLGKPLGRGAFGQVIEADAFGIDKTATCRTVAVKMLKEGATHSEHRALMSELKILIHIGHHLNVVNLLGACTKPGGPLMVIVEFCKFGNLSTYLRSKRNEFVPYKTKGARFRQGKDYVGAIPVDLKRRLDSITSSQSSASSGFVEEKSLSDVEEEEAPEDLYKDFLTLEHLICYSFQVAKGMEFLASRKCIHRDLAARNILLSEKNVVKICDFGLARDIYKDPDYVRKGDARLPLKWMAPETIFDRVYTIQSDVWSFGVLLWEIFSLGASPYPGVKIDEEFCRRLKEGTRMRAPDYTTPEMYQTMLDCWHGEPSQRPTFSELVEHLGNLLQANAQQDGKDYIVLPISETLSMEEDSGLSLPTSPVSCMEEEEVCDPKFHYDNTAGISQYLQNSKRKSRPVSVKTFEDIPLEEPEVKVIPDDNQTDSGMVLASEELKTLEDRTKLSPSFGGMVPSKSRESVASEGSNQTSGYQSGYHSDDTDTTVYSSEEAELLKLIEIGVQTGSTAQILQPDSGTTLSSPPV
How it was run: (§2)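 In vitro ATP-site competition binding assay across a diverse panel of 128 kinases, with compound tested at a single concentration. Kinase selectivity scores (S15) were calculated from the panel profiles.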

[4] = target: Tyrosine-protein kinase Lck (Homo sapiens) (UniProt P06239); assay: Competitive binding affinity to LCK (unknown origin) at 10 uM in presence of ATP relative to control; how it was run: as §1
Sequence of Tyrosine-protein kinase Lck (Homo sapiens) (P06239 2-509 limits assumed): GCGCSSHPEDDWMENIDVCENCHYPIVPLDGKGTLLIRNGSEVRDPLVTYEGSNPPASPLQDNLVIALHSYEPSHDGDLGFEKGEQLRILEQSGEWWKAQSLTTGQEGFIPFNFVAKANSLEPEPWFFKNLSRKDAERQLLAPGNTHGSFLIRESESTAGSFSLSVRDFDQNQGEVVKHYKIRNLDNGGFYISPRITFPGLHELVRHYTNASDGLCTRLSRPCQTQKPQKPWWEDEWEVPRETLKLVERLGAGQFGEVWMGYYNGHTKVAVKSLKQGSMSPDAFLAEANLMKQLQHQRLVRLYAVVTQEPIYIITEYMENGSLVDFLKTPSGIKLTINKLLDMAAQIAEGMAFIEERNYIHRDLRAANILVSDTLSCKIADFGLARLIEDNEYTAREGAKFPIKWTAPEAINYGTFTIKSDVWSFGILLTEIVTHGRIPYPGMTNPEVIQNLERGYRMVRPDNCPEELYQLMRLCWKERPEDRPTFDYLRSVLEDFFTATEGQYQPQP

[5] = target: T2, Serine/threonine-protein kinase PLK4 (Homo sapiens) (UniProt O00444); assay: Competitive binding affinity to PLK4 (unknown origin) at 10 uM in presence of ATP relative to control; how it was run: as §2
T2 sequence (whole entry): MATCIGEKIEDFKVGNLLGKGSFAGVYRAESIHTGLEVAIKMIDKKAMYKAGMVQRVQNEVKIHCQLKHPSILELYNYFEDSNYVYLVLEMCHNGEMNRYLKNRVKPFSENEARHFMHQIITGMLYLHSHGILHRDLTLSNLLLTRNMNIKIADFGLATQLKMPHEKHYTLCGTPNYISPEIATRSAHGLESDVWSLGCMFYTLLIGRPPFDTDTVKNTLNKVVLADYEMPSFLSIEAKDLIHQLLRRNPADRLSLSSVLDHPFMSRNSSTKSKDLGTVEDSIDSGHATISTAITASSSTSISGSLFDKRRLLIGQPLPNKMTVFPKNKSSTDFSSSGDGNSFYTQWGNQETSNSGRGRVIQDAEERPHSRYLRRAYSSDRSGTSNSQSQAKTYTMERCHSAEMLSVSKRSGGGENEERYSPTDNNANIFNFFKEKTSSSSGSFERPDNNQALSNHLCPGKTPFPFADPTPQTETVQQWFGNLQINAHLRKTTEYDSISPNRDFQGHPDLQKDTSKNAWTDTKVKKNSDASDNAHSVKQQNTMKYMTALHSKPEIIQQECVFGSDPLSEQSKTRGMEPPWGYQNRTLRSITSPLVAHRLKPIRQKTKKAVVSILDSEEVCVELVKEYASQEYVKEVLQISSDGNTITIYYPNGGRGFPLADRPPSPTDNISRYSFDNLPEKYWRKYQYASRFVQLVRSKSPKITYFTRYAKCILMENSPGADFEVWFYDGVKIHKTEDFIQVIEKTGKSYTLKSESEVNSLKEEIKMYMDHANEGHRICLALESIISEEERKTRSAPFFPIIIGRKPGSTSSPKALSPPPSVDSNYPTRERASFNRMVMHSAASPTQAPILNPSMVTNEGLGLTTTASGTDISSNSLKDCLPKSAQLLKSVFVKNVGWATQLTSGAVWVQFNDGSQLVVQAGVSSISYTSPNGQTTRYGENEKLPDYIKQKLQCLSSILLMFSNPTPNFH

[6] = target: Ephrin type-A receptor 4 (Homo sapiens) (UniProt P54764); assay: Competitive binding affinity to EPHA4 (unknown origin) at 10 uM in presence of ATP relative to control; how it was run: as §1
Sequence of Ephrin type-A receptor 4 (Homo sapiens) (P54764 whole entry, canonical isoform): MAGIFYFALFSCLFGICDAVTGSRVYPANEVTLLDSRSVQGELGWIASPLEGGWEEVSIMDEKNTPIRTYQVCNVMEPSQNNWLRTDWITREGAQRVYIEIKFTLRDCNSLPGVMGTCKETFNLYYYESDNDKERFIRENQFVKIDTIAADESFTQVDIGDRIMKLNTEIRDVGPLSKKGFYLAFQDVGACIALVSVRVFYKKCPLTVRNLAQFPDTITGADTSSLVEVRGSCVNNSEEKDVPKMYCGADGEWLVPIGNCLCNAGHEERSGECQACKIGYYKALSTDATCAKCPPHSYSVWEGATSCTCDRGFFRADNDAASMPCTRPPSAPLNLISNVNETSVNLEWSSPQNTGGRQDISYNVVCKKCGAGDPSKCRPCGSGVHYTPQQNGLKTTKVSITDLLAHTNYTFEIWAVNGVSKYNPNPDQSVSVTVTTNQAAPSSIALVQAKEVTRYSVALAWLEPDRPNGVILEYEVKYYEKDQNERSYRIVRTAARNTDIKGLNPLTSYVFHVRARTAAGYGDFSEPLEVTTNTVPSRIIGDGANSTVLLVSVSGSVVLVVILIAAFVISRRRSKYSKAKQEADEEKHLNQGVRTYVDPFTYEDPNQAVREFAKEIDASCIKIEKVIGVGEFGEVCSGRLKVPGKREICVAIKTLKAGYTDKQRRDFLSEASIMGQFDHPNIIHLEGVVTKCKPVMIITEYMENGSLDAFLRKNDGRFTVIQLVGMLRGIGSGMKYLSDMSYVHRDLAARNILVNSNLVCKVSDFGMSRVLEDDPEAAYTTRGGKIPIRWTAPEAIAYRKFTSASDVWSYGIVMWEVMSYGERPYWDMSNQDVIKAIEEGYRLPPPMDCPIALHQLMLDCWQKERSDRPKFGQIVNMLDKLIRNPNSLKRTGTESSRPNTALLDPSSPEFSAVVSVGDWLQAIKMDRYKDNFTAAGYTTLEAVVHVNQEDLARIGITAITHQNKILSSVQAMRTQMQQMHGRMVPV

[7] = target: Casein kinase I isoform gamma-2 (Homo sapiens) (UniProt P78368); assay: Competitive binding affinity to CSNK1G2 (unknown origin) at 10 uM in presence of ATP relative to control
Sequence of Casein kinase I isoform gamma-2 (Homo sapiens) (P78368 whole entry, looked up, canonical isoform): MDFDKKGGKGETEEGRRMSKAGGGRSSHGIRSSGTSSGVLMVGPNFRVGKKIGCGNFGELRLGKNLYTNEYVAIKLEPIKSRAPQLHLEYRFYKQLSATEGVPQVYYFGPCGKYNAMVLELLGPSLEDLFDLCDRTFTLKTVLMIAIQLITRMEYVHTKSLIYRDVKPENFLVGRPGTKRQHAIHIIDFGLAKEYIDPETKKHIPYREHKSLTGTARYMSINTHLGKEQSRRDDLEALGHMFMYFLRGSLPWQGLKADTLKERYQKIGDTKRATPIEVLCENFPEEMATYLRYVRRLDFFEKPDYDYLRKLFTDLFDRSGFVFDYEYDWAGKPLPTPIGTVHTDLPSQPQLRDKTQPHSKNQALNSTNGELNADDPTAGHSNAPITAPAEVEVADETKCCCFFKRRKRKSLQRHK

Sequence of Platelet-derived growth factor receptor beta (P09619 whole entry): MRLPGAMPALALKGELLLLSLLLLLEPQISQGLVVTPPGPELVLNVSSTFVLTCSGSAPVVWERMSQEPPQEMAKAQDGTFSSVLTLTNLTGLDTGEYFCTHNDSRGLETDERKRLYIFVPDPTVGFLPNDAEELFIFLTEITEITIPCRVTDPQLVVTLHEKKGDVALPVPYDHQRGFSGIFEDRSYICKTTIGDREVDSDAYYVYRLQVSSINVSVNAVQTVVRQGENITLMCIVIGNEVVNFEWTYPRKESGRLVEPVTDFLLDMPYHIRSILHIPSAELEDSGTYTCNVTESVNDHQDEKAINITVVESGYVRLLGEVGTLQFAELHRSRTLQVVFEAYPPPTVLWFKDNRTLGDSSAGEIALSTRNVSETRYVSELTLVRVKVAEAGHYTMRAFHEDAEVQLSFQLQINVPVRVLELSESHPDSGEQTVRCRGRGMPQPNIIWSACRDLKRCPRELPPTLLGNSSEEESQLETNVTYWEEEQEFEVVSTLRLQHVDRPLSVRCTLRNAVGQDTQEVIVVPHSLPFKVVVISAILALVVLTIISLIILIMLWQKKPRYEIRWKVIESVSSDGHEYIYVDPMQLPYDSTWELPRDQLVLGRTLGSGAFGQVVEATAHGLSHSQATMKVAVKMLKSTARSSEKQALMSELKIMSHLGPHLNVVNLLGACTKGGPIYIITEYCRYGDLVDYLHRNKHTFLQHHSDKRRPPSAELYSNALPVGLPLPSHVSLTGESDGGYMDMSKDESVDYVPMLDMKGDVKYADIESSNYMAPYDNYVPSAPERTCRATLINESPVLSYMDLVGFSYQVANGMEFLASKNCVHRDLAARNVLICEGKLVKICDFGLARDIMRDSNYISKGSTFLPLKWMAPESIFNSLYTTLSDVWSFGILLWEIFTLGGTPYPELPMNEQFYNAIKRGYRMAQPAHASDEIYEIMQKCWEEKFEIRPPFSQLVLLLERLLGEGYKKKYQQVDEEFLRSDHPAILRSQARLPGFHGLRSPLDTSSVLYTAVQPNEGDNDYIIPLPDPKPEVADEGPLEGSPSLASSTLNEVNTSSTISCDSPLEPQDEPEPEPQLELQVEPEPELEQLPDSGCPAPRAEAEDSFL

Row | inhibition [1] [%] | inhibition [2] [%] | inhibition [3] [%] | inhibition [4] [%] | inhibition [5] [%] | inhibition [6] [%] | inhibition [7] [%] | Compound
1 | 90 | < 50 | < 50 | < 50 | 63 | < 50 | < 50 | O[C@H]1CC[C@H](Nc2nccc(-n3ncc4ccccc43)n2)CC1
2 | 67 | < 50 | < 50 | < 50 | < 50 | < 50 | < 50 | O[C@H]1CC[C@H](Nc2nccc(-n3ccc4ccccc43)n2)CC1
3 | > 85 | – | – | – | – | – | – | CS(=O)(=O)CCCOc1cccc2c1ccn2-c1ccnc(N[C@H]2CC[C@H](C(=O)N3CCC(O)CC3)CC2)n1
4 | 95 | < 50 | < 50 | 81 | < 50 | < 50 | 100 | N[C@H]1CC[C@H](Nc2nccc(-n3nnc4ccccc43)n2)CC1
5 | 70 | < 50 | < 50 | 70 | 71 | < 50 | 76 | O=C([C@H]1CC[C@H](Nc2nccc(-n3nnc4ccccc43)n2)CC1)N1CCOCC1
6 | 98 | 96 | 91 | 87 | 100 | < 50 | 74 | O[C@H]1CC[C@H](Nc2nccc(-c3n[nH]c4ccccc34)n2)CC1
7 | 91 | < 50 | < 50 | 65 | < 50 | < 50 | 50 | O[C@H]1CC[C@H](Nc2nccc(-n3nnc4ccccc43)n2)CC1
